Source: ChEMBL document CHEMBL1806473, “Structure-based optimization of click-based histone deacetylase inhibitors” (Eur J Med Chem, 2011)

Columns and labels:
A498 [1] = assay: Antiproliferative activity against human A498 cells by SRB assay; type: functional
Summary of the method: (§1)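 Tested in the NCI in vitro human tumor cell line screen, run by the National Cancer Institute. Each compound was given at five concentrations (100, 10, 1.0, 0.1 and 0.01 μM). GI50 is the drug concentration that reduces growth of treated cells to half that of control cells during drug incubation, judged from the SRB signal.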

SF-268 = assay: Cytotoxicity against human SF268 cells; type: cell-based
Summary of the method: (§2)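 Tested in the NCI in vitro disease-oriented human tumour cell line screen, with screening performed by NCI. Growth was read by SRB signal over the drug incubation period at five concentrations: 100, 10, 1.0, 0.1 and 0.01 μM. GI50 is the concentration that reduces growth of treated cells to half that of control cells.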

DU-145 = assay: Antiproliferative activity against human DU145 cells by SRB assay; type: functional; summary of the method: as §1
T47D = assay: Antiproliferative activity against human T47D cells by SRB assay; type: functional
Summary of the method: (§3)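 Cell growth was tested in the NIH in vitro disease-oriented human tumor cell line screen, which NCI ran for these compounds. Compounds were tested at five concentrations (100, 10, 1.0, 0.1 and 0.01 μM), and growth was read by SRB signal. GI50 is the drug concentration that reduces growth of treated cells to half that of control cells during drug incubation.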

COLO 205 [2] = assay: Cytotoxicity against human COLO205 cells; type: cell-based; summary of the method: as §2
HCT-116 [3] = assay: Antiproliferative activity against human HCT116 cells by SRB assay; type: functional; summary of the method: as §1
HCC 2998 [4] = assay: Cytotoxicity against human HCC2998 cells; type: cell-based; summary of the method: as §2
RXF 393 = assay: Antiproliferative activity against human RXF393 cells by SRB assay; type: functional; summary of the method: as §1
UACC-257 [5] = assay: Antiproliferative activity against human UACC257 cells by SRB assay; type: functional; summary of the method: as §3
HCC 2998 [6] = assay: Antiproliferative activity against human HCC2998 cells by SRB assay; type: functional; summary of the method: as §1
SN12C = assay: Antiproliferative activity against human SN12C cells by SRB assay; type: functional; summary of the method: as §1
HCT-15 = assay: Antiproliferative activity against human HCT15 cells by SRB assay; type: functional; summary of the method: as §1
TK-10 [7] = assay: Antiproliferative activity against human TK10 cells by SRB assay; type: functional; summary of the method: as §3
SNB-19 [8] = assay: Cytotoxicity against human SNB19 cells; type: cell-based
Summary of the method: (§4)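 Screened by NCI in its in vitro disease-oriented human tumour cell line panel. Compounds tested at five concentrations (100, 10, 1.0, 0.1 and 0.01 μM). Growth read by sulforhodamine B (SRB) signal. GI50 is the concentration reducing growth of treated cells to half that of control cells during the drug incubation.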

CAKI-1 = assay: Antiproliferative activity against human Caki1 cells by SRB assay; type: functional; summary of the method: as §1
TK-10 [9] = assay: Cytotoxicity against human TK10 cells; type: cell-based; summary of the method: as §4
OVCAR-8 [10] = assay: Antiproliferative activity against human OVCAR8 cells by SRB assay; type: functional; summary of the method: as §1
A549 = assay: Antiproliferative activity against human A549 cells by SRB assay; type: functional; summary of the method: as §1
UACC-257 [11] = assay: Cytotoxicity against human UACC257 cells; type: cell-based; summary of the method: as §4
SNB-19 [12] = assay: Antiproliferative activity against human SNB19 cells by SRB assay; type: functional; summary of the method: as §1
SW-620 [13] = assay: Antiproliferative activity against human SW620 cells by SRB assay; type: functional; summary of the method: as §3
K562 = assay: Antiproliferative activity against human K562 cells by SRB assay; type: functional; summary of the method: as §1
OVCAR-8 [14] = assay: Cytotoxicity against human OVCAR8 cells; type: cell-based
786-0 = assay: Antiproliferative activity against human 786-0 cells by SRB assay; type: functional; summary of the method: as §1
HCT-116 [15] = assay: Cytotoxicity against human HCT116 cells; type: cell-based; summary of the method: as §2
UO-31 [16] = assay: Antiproliferative activity against human UO31 cells by SRB assay; type: functional; summary of the method: as §3
HOP-92 [17] = assay: Cytotoxicity against human HOP92 cells; type: cell-based
HOP-92 [18] = assay: Antiproliferative activity against human HOP92 cells by SRB assay; type: functional; summary of the method: as §1
OVCAR-4 [19] = assay: Antiproliferative activity against human OVCAR4 cells by SRB assay; type: functional; summary of the method: as §1
MDA-MB-231 = assay: Cytotoxicity against human MDA-MB-231 cells; type: functional; summary of the method: as §2
SNB-75 = assay: Antiproliferative activity against human SNB75 cells by SRB assay; type: functional; summary of the method: as §3
OVCAR-3 = assay: Cytotoxicity against human OVCAR3 cells; type: cell-based; summary of the method: as §2
OVCAR-5 = assay: Cytotoxicity against human OVCAR5 cells; type: cell-based; summary of the method: as §2
SF-295 = assay: Cytotoxicity against human SF295 cells; type: cell-based; summary of the method: as §2
CCRF-CEM [20] = assay: Antiproliferative activity against human CCRF-CEM cells by SRB assay; type: functional; summary of the method: as §1
COLO 205 [21] = assay: Antiproliferative activity against human COLO205 cells by SRB assay; type: functional; summary of the method: as §1
SK-MEL-5 = assay: Cytotoxicity against human SK-MEL-5 cells; type: cell-based
LOX IMVI = assay: Antiproliferative activity against human LOXIMVI cells by SRB assay; type: functional; summary of the method: as §1
OVCAR-4 [22] = assay: Cytotoxicity against human OVCAR4 cells; type: cell-based
CCRF-CEM [23] = assay: Cytotoxicity against human CCRF-CEM cells; type: cell-based
MDA-MB-468 = assay: Antiproliferative activity against human MDA-MB-468 cells by SRB assay; type: functional; summary of the method: as §1
UO-31 [24] = assay: Cytotoxicity against human UO31 cells; type: cell-based; summary of the method: as §4
SW-620 [25] = assay: Cytotoxicity against human SW620 cells; type: cell-based; summary of the method: as §4
U-251 = assay: Cytotoxicity against human U251 cells; type: cell-based; summary of the method: as §4
PC-3 = assay: Cytotoxicity against human PC3 cells; type: cell-based
SK-MEL-2 = assay: Antiproliferative activity against human SK-MEL-2 cells by SRB assay; type: functional; summary of the method: as §1
HL-60(TB) = assay: Antiproliferative activity against human HL-60(TB) cells by SRB assay; type: functional; summary of the method: as §2
NCI-H322M = assay: Cytotoxicity against human NCI-H322M cells; type: cell-based
SK-MEL-28 [26] = assay: Antiproliferative activity against human SK-MEL-28 cells by SRB assay; type: functional; summary of the method: as §1
SK-MEL-28 [27] = assay: Cytotoxicity against human SK-MEL-28 cells; type: cell-based
MDA-MB-435 = assay: Cytotoxicity against human MDA-MB-435 cells; type: cell-based
KM12 = assay: Cytotoxicity against human KM12 cells; type: cell-based
A498 [28] = assay: Cytotoxicity against human A498 cells; type: cell-based

## CC(/C=C/c1ccccc1)n1cc(/C=C/C(=O)NO)nn1 (configuration not stated)
A498 [1]
  GI50: 472 nM
SF-268
  LC50: 12200 nM
DU-145
  GI50: 803 nM
T47D
  GI50: 667 nM
COLO 205 [2]
  LC50: 5200 nM
HCT-116 [3]
  GI50: 341 nM
HCC 2998 [4]
  LC50: 6910 nM
RXF 393
  GI50: 1410 nM
UACC-257 [5]
  GI50: 1350 nM
HCC 2998 [6]
  GI50: 927 nM
SN12C
  GI50: 1290 nM
HCT-15
  GI50: 2090 nM
TK-10 [7]
  GI50: 582 nM
SNB-19 [8]
  LC50: 37600 nM
CAKI-1
  GI50: 401 nM
TK-10 [9]
  LC50: 31900 nM
OVCAR-8 [10]
  GI50: 232 nM
A549
  GI50: 1470 nM
UACC-257 [11]
  LC50: > 100000 nM
SNB-19 [12]
  GI50: 1870 nM
SW-620 [13]
  GI50: 383 nM
K562
  GI50: 355 nM
OVCAR-8 [14]
  LC50: 6910 nM
786-0
  GI50: 1640 nM
HCT-116 [15]
  LC50: 3810 nM
UO-31 [16]
  GI50: 549 nM
HOP-92 [17]
  LC50: 7530 nM
HOP-92 [18]
  GI50: 677 nM
OVCAR-4 [19]
  GI50: 636 nM
MDA-MB-231
  LC50: > 100000 nM
SNB-75
  GI50: 924 nM
OVCAR-3
  LC50: 7330 nM
OVCAR-5
  LC50: > 100000 nM
SF-295
  LC50: > 100000 nM
CCRF-CEM [20]
  GI50: 442 nM
COLO 205 [21]
  GI50: 469 nM
SK-MEL-5
  LC50: 4520 nM
LOX IMVI
  GI50: 438 nM
OVCAR-4 [22]
  LC50: 18300 nM
CCRF-CEM [23]
  LC50: > 100000 nM
MDA-MB-468
  GI50: 299 nM
UO-31 [24]
  LC50: 66700 nM
SW-620 [25]
  LC50: 5150 nM
U-251
  LC50: 4500 nM
PC-3
  LC50: > 100000 nM
SK-MEL-2
  GI50: 614 nM
HL-60(TB)
  GI50: 269 nM
NCI-H322M
  LC50: > 100000 nM
SK-MEL-28 [26]
  GI50: 819 nM
SK-MEL-28 [27]
  LC50: 24500 nM
MDA-MB-435
  LC50: 30800 nM
KM12
  LC50: 6820 nM
A498 [28]
  LC50: 4830 nM

## CC(C)C(/C=C/c1ccccc1)n1cc(/C=C/C(=O)NO)nn1 (configuration not stated)
A498 [1]
  GI50: 1510 nM
SF-268
  LC50: 29700 nM
DU-145
  GI50: 1090 nM
T47D
  GI50: 1240 nM
COLO 205 [2]
  LC50: 6100 nM
HCT-116 [3]
  GI50: 316 nM
RXF 393
  GI50: 1190 nM
UACC-257 [5]
  GI50: 3120 nM
SN12C
  GI50: 1860 nM
HCT-15
  GI50: 2900 nM
TK-10 [7]
  GI50: 531 nM
SNB-19 [8]
  LC50: 66600 nM
CAKI-1
  GI50: 487 nM
TK-10 [9]
  LC50: > 100000 nM
OVCAR-8 [10]
  GI50: 816 nM
A549
  GI50: 1330 nM
UACC-257 [11]
  LC50: 88300 nM
SNB-19 [12]
  GI50: 2410 nM
SW-620 [13]
  GI50: 649 nM
K562
  GI50: 705 nM
OVCAR-8 [14]
  LC50: > 100000 nM
786-0
  GI50: 1590 nM
HCT-116 [15]
  LC50: 3850 nM
UO-31 [16]
  GI50: 1480 nM
HOP-92 [17]
  LC50: 22100 nM
HOP-92 [18]
  GI50: 1730 nM
OVCAR-4 [19]
  GI50: 4060 nM
MDA-MB-231
  LC50: 73400 nM
SNB-75
  GI50: 1820 nM
OVCAR-3
  LC50: 22100 nM
SF-295
  LC50: 58300 nM
CCRF-CEM [20]
  GI50: 351 nM
COLO 205 [21]
  GI50: 932 nM
SK-MEL-5
  LC50: 5170 nM
LOX IMVI
  GI50: 1180 nM
OVCAR-4 [22]
  LC50: 71400 nM
CCRF-CEM [23]
  LC50: > 100000 nM
UO-31 [24]
  LC50: 40900 nM
SW-620 [25]
  LC50: 9220 nM
U-251
  LC50: 5660 nM
PC-3
  LC50: 46500 nM
SK-MEL-2
  GI50: 1520 nM
HL-60(TB)
  GI50: 728 nM
NCI-H322M
  LC50: > 100000 nM
SK-MEL-28 [26]
  GI50: 1590 nM
SK-MEL-28 [27]
  LC50: 44900 nM
MDA-MB-435
  LC50: 31600 nM
KM12
  LC50: 9530 nM
A498 [28]
  LC50: 8630 nM
